# Experimental data reported in ChEMBL document CHEMBL4321880 (J Med Chem, 2020).
# Assays:
# [1] = tested on: ASPC1; experiment: Cytotoxicity against doxycycline-induced CYP3A5 overexpressing wild type human AsPC1 cells assessed as cell growth; format: ADME, cell-based
# In short: (§1)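 Cells seeded at 10,000/well. Dox-inducible lines were induced with 100 ng/mL doxycycline, then treated 24 h later with compound at 16 two-fold dilutions (0.0003–10 μM) plus 5 μM midazolam, in 0.66% DMSO final, for 24 h. Phase-contrast confluence imaging followed. Values were normalized to six 0.66% DMSO replicates and fitted with a three-parameter log(inhibitor) vs response curve.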
# [2] = tested on: ASPC1; experiment: Cytotoxicity against lentiviral pLVX-TRE3G-ZsGreen1-CYP3A5 transduced wild type human AsPC1 cells overexpressing CYP3A5 assessed as cell growth; format: ADME, cell-based; in short: as §1
# [3] = tested on: ASPC1; experiment: Cytotoxicity against CRISPR/Cas9-mediated CYP3A5 knock-out and doxycycline-induced CYP3A4 overexpressing human AsPC1 cells assessed as cell growth; format: ADME, cell-based; in short: as §1
# [4] = tested on: ASPC1; experiment: Cytotoxicity against CRISPR/Cas9-mediated CYP3A5 knock-out and doxycycline-induced CYP3A5 overexpressing human AsPC1 cells assessed as cell growth; format: ADME, cell-based; in short: as §1
# [5] = tested on: ASPC1; experiment: Cytotoxicity against CRISPR/Cas9-mediated CYP3A5 knock-out and lentiviral pLVX-TRE3G-ZsGreen1-CYP3A5 transduced human AsPC1 cells overexpressing CYP3A5 assessed as cell growth; format: ADME, cell-based; in short: as §1
# [6] = tested on: ASPC1; experiment: Cytotoxicity against wild type human AsPC1 cells assessed as cell growth; format: cell-based; in short: as §1
# [7] = tested on: ASPC1; experiment: Cytotoxicity against CRISPR/Cas9-mediated CYP3A5 knock-out and lentiviral pLVX-TRE3G-ZsGreen1-CYP3A4 transduced human AsPC1 cells overexpressing CYP3A4 assessed as cell growth; format: ADME, cell-based; in short: as §1
# [8] = tested on: ASPC1; experiment: Cytotoxicity against CRISPR/Cas9-mediated CYP3A5 knock-out human AsPC1 cells assessed as cell growth; format: ADME, cell-based; in short: as §1
# [9] = tested on: ASPC1; experiment: Increase in CYP3A4 expression in CRISPR/Cas9-mediated CYP3A5 knock-out and doxycycline-induced CYP3A4 overexpressing human AsPC1 cells at 1 uM after 24 hrs by Western blot analysis; format: ADME, cell-based; conditions: aspc1, 24 h
# In short: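 Overexpression was induced with 100 ng/mL doxycycline. […] Blots were probed with anti-CYP3A4 K03 (also detects CYP3A5) and β-actin, with infrared dye secondaries. Bands were normalized to actin across triplicate gels, with DMSO set as 1.0.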
# [10] = target: CYP3A5 (Homo sapiens, UniProt P20815); experiment: Inhibition of human recombinant CYP3A5 expressed in supersomes assessed as decrease in formation of D-luciferin at 1.89 uM using luciferin-IPA as substrate incubated for 10 mins in presence of NADPH by P450-Glo luminescence assay relative to control; conditions: probe luciferin-IPA
# Chain of CYP3A5 (P20815 whole entry): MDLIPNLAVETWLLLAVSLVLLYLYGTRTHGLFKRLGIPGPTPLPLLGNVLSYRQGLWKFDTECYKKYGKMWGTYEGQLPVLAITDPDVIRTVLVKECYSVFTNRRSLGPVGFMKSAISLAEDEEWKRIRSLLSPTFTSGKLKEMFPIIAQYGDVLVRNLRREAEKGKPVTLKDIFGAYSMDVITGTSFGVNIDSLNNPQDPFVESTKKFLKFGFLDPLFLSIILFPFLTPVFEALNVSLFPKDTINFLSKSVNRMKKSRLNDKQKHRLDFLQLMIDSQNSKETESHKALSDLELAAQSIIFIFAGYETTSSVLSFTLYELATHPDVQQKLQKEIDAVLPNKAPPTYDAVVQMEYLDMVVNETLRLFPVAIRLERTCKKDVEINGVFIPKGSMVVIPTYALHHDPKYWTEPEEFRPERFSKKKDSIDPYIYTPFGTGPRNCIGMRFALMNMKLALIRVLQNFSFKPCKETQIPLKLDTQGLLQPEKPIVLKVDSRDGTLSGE
smiles,measurement,setting,value
CC(=O)N1CCN(c2ccc(OCC3COC(Cn4ccnc4)(c4ccc(Cl)cc4Cl)O3)cc2)CC1 (stereo not given) [KETOCONAZOLE],Activity,[1],Non-Toxic
same,Activity,[2],Non-Toxic
same,Activity,[3],Non-Toxic
same,Activity,[4],Non-Toxic
same,Activity,[5],Non-Toxic
same,Activity,[6],Non-Toxic
same,Activity,[7],Non-Toxic
same,Activity,[8],Non-Toxic
same,Activity,[9],Active
same,"inhibition at 10 min, 1.89 µM",[10],100%
